Assay results from ChEMBL document CHEMBL1157072 (Bioorg Med Chem, 2010).
Converted amounts (≈) assume the structure as drawn. The source made the active and inactive calls. The calls are words filed in the database; no cut-off is given here.

Tests used:
[1] = Dissociation constant, pKa of the compound; type: physicochemical
Staphylococcus aureus [2] = assay: Antibacterial activity against Staphylococcus aureus NCTC 8325 carrying shuttle vector pMC-SK after 16 to 20 hrs by broth microdilution method; type: functional
Procedure, shortened: (§1)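 Broth microdilution in cation-adjusted Mueller Hinton broth. Compounds were serially diluted twofold in DMSO at 50-fold final strength (2% DMSO final). The inoculum was 1 × 10^4 cells per well. Plates were incubated at 37 °C for 16–20 h, and growth was read as absorbance at 600 nm.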

Staphylococcus aureus [3] = assay: Antibacterial activity against Staphylococcus aureus NCTC 8325 carrying shuttle vector pMC-SK with mepR gene after 16 to 20 hrs by broth microdilution method; type: functional; procedure, shortened: as §1
Staphylococcus aureus [4] = assay: Antibacterial activity against MBX-1090-resistant Staphylococcus aureus isolate d20A1 carrying shuttle vector pMC-SK after 16 to 20 hrs by broth microdilution method; type: functional; procedure, shortened: as §1
Staphylococcus aureus [5] = assay: Antibacterial activity against MBX-1090-resistant Staphylococcus aureus isolate d20A1 carrying shuttle vector pMC-SK with mepR gene after 16 to 20 hrs by broth microdilution method; type: functional; procedure, shortened: as §1
Staphylococcus aureus [6] = assay: Antibacterial activity against Staphylococcus aureus NCTC 8325 after 16 to 20 hrs by broth microdilution method; type: functional; procedure, shortened: as §1
Staphylococcus aureus [7] = assay: Antibacterial activity against Staphylococcus aureus NCTC 8325 after 16 to 20 hrs by broth microdilution method in presence of efflux pump inhibitor reserpine; type: functional
Procedure, shortened: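 Broth microdilution in cation-adjusted MHB with reserpine at 20 µg/ml final in the medium as efflux inhibitor. Twofold DMSO dilutions were made (2% DMSO final) with 1 × 10^4 cells per well. Incubation was 37 °C for 16–20 h, with growth read at 600 nm.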

Staphylococcus aureus [8] = assay: Antibacterial activity against Staphylococcus aureus NCTC 8325 harboring genetic deletion of mepR gene after 16 to 20 hrs by broth microdilution method; type: functional; procedure, shortened: as §1
Staphylococcus aureus [9] = assay: Antibacterial activity against Staphylococcus aureus NCTC 8325 harboring genetic deletion of mepRA gene after 16 to 20 hrs by broth microdilution method; type: functional; procedure, shortened: as §1
Staphylococcus aureus [10] = assay: Antibacterial activity against Staphylococcus aureus NCTC 8325 carrying expression vector pG154 after 16 to 20 hrs by broth microdilution method; type: functional; procedure, shortened: as §1
Staphylococcus aureus [11] = assay: Antibacterial activity against Staphylococcus aureus NCTC 8325 carrying expression vector pG154 after 16 to 20 hrs by broth microdilution method in presence of anhydrous tetracycline; type: functional
Procedure, shortened: (§2)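 Broth microdilution in cation-adjusted MHB containing anhydrous tetracycline at 100 ng/ml final to induce the pG154 expression vector. Twofold DMSO compound dilutions were used (2% DMSO final) with 1 × 10^4 cells per well. Incubation was 37 °C for 16–20 h, and absorbance was read at 600 nm.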

Staphylococcus aureus [12] = assay: Antibacterial activity against Staphylococcus aureus NCTC 8325 carrying expression vector pG154 with mepA gene after 16 to 20 hrs by broth microdilution method; type: functional; procedure, shortened: as §1
Staphylococcus aureus [13] = assay: Antibacterial activity against Staphylococcus aureus NCTC 8325 carrying expression vector pG154 with mepA gene after 16 to 20 hrs by broth microdilution method in presence of anhydrous tetracycline; type: functional; procedure, shortened: as §2
Staphylococcus aureus [14] = assay: Antibacterial activity against Staphylococcus aureus NCTC 8325 harboring genetic deletion of mepRA gene and carrying expression vector pG154 after 16 to 20 hrs by broth microdilution method; type: functional; procedure, shortened: as §1
Staphylococcus aureus [15] = assay: Antibacterial activity against Staphylococcus aureus NCTC 8325 harboring genetic deletion of mepRA gene and carrying expression vector pG154 after 16 to 20 hrs by broth microdilution method in presence of anhydrous tetracycline; type: functional; procedure, shortened: as §2
Staphylococcus aureus [16] = assay: Antibacterial activity against Staphylococcus aureus NCTC 8325 harboring genetic deletion of mepRA gene and carrying expression vector pG154 with mepA gene after 16 to 20 hrs by broth microdilution method; type: functional; procedure, shortened: as §1
Staphylococcus aureus [17] = assay: Antibacterial activity against Staphylococcus aureus NCTC 8325 harboring genetic deletion of mepRA gene and carrying expression vector pG154 with mepA gene after 16 to 20 hrs by broth microdilution method in presence of anhydrous tetracycline; type: functional; procedure, shortened: as §2
[18] = Selectivity ratio of MIC for MBX-1090-resistant Staphylococcus aureus isolate d20A1 to MIC for Staphylococcus aureus NCTC 8325; type: functional
Procedure, shortened: (§3)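 Ratio of resistant-mutant MIC to NCTC 8325 MIC. Both MICs came from broth microdilution in cation-adjusted MHB with 2% DMSO final and 1 × 10^4 cells per well, incubated at 37 °C for 16–20 h and read at 600 nm.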

[19] = Selectivity ratio of MIC for MBX-1090-resistant Staphylococcus aureus isolate d20B1 to MIC for Staphylococcus aureus NCTC 8325; type: functional; procedure, shortened: as §3
[20] = Selectivity ratio of MIC for MBX-1090-resistant Staphylococcus aureus isolate d20C1 to MIC for Staphylococcus aureus NCTC 8325; type: functional; procedure, shortened: as §3
Staphylococcus aureus [21] = assay: Induction of mepA gene expression in Staphylococcus aureus NCTC 8325 at 0.8 ug/ml by RT-PCR analysis; type: functional, organism-based
Procedure, shortened: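 NCTC 8325 diluted 1/200 in TSB and grown at 37 °C (250 rpm) to OD600 0.3. 5 ml aliquots exposed 3 h to compound or DMSO (2% final), triplicate cultures pooled. RNA was DNase-treated and 1 µg primed with random hexamers for cDNA, with a no-RT control. mepA signal normalized to rho, untreated set to 1. Mean of three experiments ± SD.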

Staphylococcus aureus [22] = assay: Induction of mepR gene expression in Staphylococcus aureus NCTC 8325 at 0.8 ug/ml by RT-PCR analysis; type: functional, organism-based
Staphylococcus aureus [23] = assay: Upregulation of mepR gene expression in MBX-1090-resistant Staphylococcus aureus isolate d20A1 at 0.8 ug/ml by RT-PCR analysis relative to wild type; type: functional
Staphylococcus aureus [24] = assay: Upregulation of mepA gene expression in MBX-1090-resistant Staphylococcus aureus isolate d20A1 at 0.8 ug/ml by RT-PCR analysis relative to wild type; type: functional
Staphylococcus aureus [25] = assay: Upregulation of mepB gene expression in MBX-1090-resistant Staphylococcus aureus isolate d20A1 at 0.8 ug/ml by RT-PCR analysis relative to wild type; type: functional
Staphylococcus aureus [26] = assay: Upregulation of conventional hypothetical protein mRNA expression in MBX-1090-resistant Staphylococcus aureus isolate d20A1 at 0.8 ug/ml by RT-PCR analysis relative to wild type; type: functional
Staphylococcus aureus [27] = assay: Downregulation of protein A gene expression in MBX-1090-resistant Staphylococcus aureus isolate d20A1 at 0.8 ug/ml by RT-PCR analysis relative to wild type; type: functional
Staphylococcus aureus [28] = assay: Downregulation of ribH gene expression in MBX-1090-resistant Staphylococcus aureus isolate d20A1 at 0.8 ug/ml by RT-PCR analysis relative to wild type; type: functional
Staphylococcus aureus [29] = assay: Downregulation of ribA gene expression in MBX-1090-resistant Staphylococcus aureus isolate d20A1 at 0.8 ug/ml by RT-PCR analysis relative to wild type; type: functional
Staphylococcus aureus [30] = assay: Downregulation of ribE gene expression in MBX-1090-resistant Staphylococcus aureus isolate d20A1 at 0.8 ug/ml by RT-PCR analysis relative to wild type; type: functional
Staphylococcus aureus [31] = assay: Downregulation of ribD gene expression in MBX-1090-resistant Staphylococcus aureus isolate d20A1 at 0.8 ug/ml by RT-PCR analysis relative to wild type; type: functional
Staphylococcus aureus [32] = assay: microbe, parasite or virus in culture; settings: isolate d20A1

C(=C\c1cc2ccc(C3=NCCN3)cc2[nH]1)/c1cc2ccc(C3=NCCN3)cc2[nH]1
pKa [1]: 9.6
MIC (Staphylococcus aureus [2]): 1 µg/mL (≈ 2.53 µM)
MIC (Staphylococcus aureus [3]): 1 µg/mL (≈ 2.53 µM)
MIC (Staphylococcus aureus [4]): 8 µg/mL (≈ 20.3 µM)
MIC (Staphylococcus aureus [5]): 1 µg/mL (≈ 2.53 µM)
MIC (Staphylococcus aureus [6]): 1 µg/mL (≈ 2.53 µM)
MIC (Staphylococcus aureus [7]): 0.5 µg/mL
MIC (Staphylococcus aureus [8]): 4 µg/mL (≈ 10.1 µM)
MIC (Staphylococcus aureus [9]): 1 µg/mL (≈ 2.53 µM)
MIC (Staphylococcus aureus [10]): 1 µg/mL (≈ 2.53 µM)
MIC (Staphylococcus aureus [11]): 1 µg/mL
MIC (Staphylococcus aureus [12]): 1 µg/mL (≈ 2.53 µM)
MIC (Staphylococcus aureus [13]): 8 µg/mL
MIC (Staphylococcus aureus [14]): 1 µg/mL (≈ 2.53 µM)
MIC (Staphylococcus aureus [15]): 1 µg/mL
MIC (Staphylococcus aureus [16]): 1 µg/mL (≈ 2.53 µM)
MIC (Staphylococcus aureus [17]): 4 µg/mL
Selectivity ratio [18]: 8
Selectivity ratio [19]: 8
Selectivity ratio [20]: 8
Activity (Staphylococcus aureus [21]): inactive
Activity (Staphylococcus aureus [22]): inactive
fold change (FC) (Staphylococcus aureus [23]): 1.7
fold change (FC) (Staphylococcus aureus [24]): 2
fold change (FC) (Staphylococcus aureus [25]): 1
fold change (FC) (Staphylococcus aureus [26]): 15.3
fold change (FC) (Staphylococcus aureus [27]): 3.1
fold change (FC) (Staphylococcus aureus [28]): 1.9
fold change (FC) (Staphylococcus aureus [29]): 3
fold change (FC) (Staphylococcus aureus [30]): 2.6
fold change (FC) (Staphylococcus aureus [31]): 1.4
MIC (Staphylococcus aureus [32]): 8 µg/mL (≈ 20.3 µM)
